What was measured:
Format in all cases: functional
DU-145 = assay: Growth inhibition of human DU145 cells after 48 hrs by sulforhodamine B assay; details: DU-145, 48 h
Procedure, shortened: (§1)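 NCI-60 screen: cells in RPMI 1640 with 5% FBS and 2 mM glutamine, 5000–40,000 cells/well, preincubated 24 h. Five concentrations (10-fold dilutions; 100 to 0.001 µM) applied for 48 h at 37 °C. TCA fixation, SRB stain, absorbance at 515 nm. Time-zero plates included; GI50 where 100×(T−T0)/(C−T0)=50.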

SK-OV-3 = assay: Growth inhibition of human SKOV3 cells assessed as cell growth at 10 uM after 48 hrs by sulforhodamine B assay; details: SK-OV-3, 48 h, read-out: Activity
Procedure, shortened: (§2)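 Single-dose NCI-60 test at 10 µM. Cells were grown in RPMI 1640 with 5% FBS and 2 mM L-glutamine, preincubated 24 h, with T0 plates TCA-fixed. Exposure was 48 h at 37 °C, 5% CO2. Cells were fixed with cold TCA (final 10%, 4 °C, 60 min), stained with SRB and read at 515 nm. Percent growth was taken relative to T0 and untreated control; negative values denote cell kill.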

MCF7 = assay: Growth inhibition of human MCF7 cells assessed as cell growth at 10 uM after 48 hrs by sulforhodamine B assay; details: MCF7, 48 h, read-out: Activity
Procedure, shortened: (§3)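 Single-dose NCI-60 screen: adherent cells in RPMI 1640 with 5% FBS were exposed to 10 µM for 48 h at 37 °C after a 24 h preincubation. They were fixed in situ with cold TCA (10% final), stained with 0.4% SRB in 1% acetic acid, solubilized in 10 mM Tris base, and read at 515 nm. Percent growth was taken relative to time-zero and control plates.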

HCT-15 = assay: Growth inhibition of human HCT15 cells after 48 hrs by sulforhodamine B assay; details: HCT-15, 48 h; procedure, shortened: as §1
A549 [1] = assay: Growth inhibition of human A549/ATCC cells after 48 hrs by sulforhodamine B assay; details: A549, 48 h; procedure, shortened: as §1
BT-549 [2] = assay: Growth inhibition of human BT549 cells after 48 hrs by sulforhodamine B assay; details: BT-549, 48 h; procedure, shortened: as §1
A549 [3] = assay: Growth inhibition of human A549/ATCC cells assessed as cell growth at 10 uM after 48 hrs by sulforhodamine B assay; details: A549, 48 h, read-out: Activity
Procedure, shortened: (§4)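 NCI-60 single-dose screen at 10 µM: cells in RPMI 1640 with 5% FBS, preincubated 24 h, then exposed 48 h at 37 °C. TCA fixation (16% final for suspension cells), SRB staining, absorbance 515 nm. Percent growth relative to time-zero and untreated control plates; negative values indicate cell kill.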

BT-549 [4] = assay: Growth inhibition of human BT549 cells assessed as cell growth at 10 uM after 48 hrs by sulforhodamine B assay; details: BT-549, 48 h, read-out: Activity; procedure, shortened: as §4
M14 = assay: Growth inhibition of human M14 cells after 48 hrs by sulforhodamine B assay; details: M14, 48 h; procedure, shortened: as §1
NCI-H322M [5] = assay: Growth inhibition of human NCI-H322M cells after 48 hrs by sulforhodamine B assay
Procedure, shortened: (§5)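 NCI-60 panel cells grown in RPMI 1640 with 5% FBS and 2 mM L-glutamine, seeded at 5000–40,000 cells/well and preincubated 24 h. Five 10-fold dilutions (0.001–100 µM) from DMSO stocks were added for 48 h at 37 °C. Adherent cells were fixed with cold TCA (10% final) for 60 min at 4 °C, stained with 0.4% SRB, and read at 515 nm. GI50 was set where 100×(T−T0)/(C−T0)=50.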

HL-60(TB) = assay: Growth inhibition of human HL-60(TB) cells after 48 hrs by sulforhodamine B assay; details: HL-60, 48 h
Procedure, shortened: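 HL-60(TB) cells (suspension) grown in RPMI 1640 with 5% FBS and 2 mM L-glutamine. They were plated and preincubated for 24 h, with T0 plates fixed at that point. Drug was given at five 10-fold dilutions for 48 h at 37 °C. Settled cells were fixed with TCA (16% final), stained with 0.4% SRB in 1% acetic acid and read at 515 nm. GI50 was taken where 100×(T−T0)/(C−T0)=50.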

NCI-H460 = assay: Growth inhibition of human NCI-H460 cells after 48 hrs by sulforhodamine B assay; details: NCI-H460, 48 h; procedure, shortened: as §5
OVCAR-4 = assay: Growth inhibition of human OVCAR4 cells after 48 hrs by sulforhodamine B assay; details: OVCAR-4, 48 h; procedure, shortened: as §5
SN12C = assay: Growth inhibition of human SN12C cells assessed as cell growth at 10 uM after 48 hrs by sulforhodamine B assay; details: read-out: Activity; procedure, shortened: as §2
[6] = Growth inhibition of human NCI-ADR-RES cells assessed as cell growth at 10 uM after 48 hrs by sulforhodamine B assay; details: read-out: Activity; procedure, shortened: as §3
NCI-H322M [7] = assay: Growth inhibition of human NCI-H322M cells assessed as cell growth at 10 uM after 48 hrs by sulforhodamine B assay; details: read-out: Activity; procedure, shortened: as §3
UACC-62 = assay: Growth inhibition of human UACC62 cells after 48 hrs by sulforhodamine B assay; details: UACC-62, 48 h
Procedure, shortened: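 NCI-60 five-dose screen. Cells were grown in RPMI 1640 with 5% FBS and 2 mM L-glutamine, plated at 5000–40,000 cells/well and incubated 24 h before dosing, with T0 plates TCA-fixed. DMSO stocks were diluted to doses of […] and exposed 48 h at 37 °C, 5% CO2. Cells were fixed with cold TCA (final 10%, 60 min, 4 °C), stained with 0.4% SRB in 1% acetic acid for 10 min, solubilized in 10 mM trizma base and read at 515 nm. GI50 is where 100×(T−T0)/(C−T0)=50.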

MDA-MB-435 = assay: Growth inhibition of human MDA-MB-435 cells after 48 hrs by sulforhodamine B assay; details: MDA-MB-435, 48 h; procedure, shortened: as §5
CCRF-CEM = assay: Growth inhibition of human CCRF-CEM cells assessed as cell growth at 10 uM after 48 hrs by sulforhodamine B assay; details: read-out: Activity; procedure, shortened: as §4
[8] = Growth inhibition of human HCC2998 cells after 48 hrs by sulforhodamine B assay; details: HCC 2998, 48 h; procedure, shortened: as §1
HT-29 = assay: Growth inhibition of human HT-29 cells assessed as cell growth at 10 uM after 48 hrs by sulforhodamine B assay; details: HT-29, 48 h, read-out: Activity; procedure, shortened: as §4
IGROV-1 = assay: Growth inhibition of human IGROV1 cells after 48 hrs by sulforhodamine B assay; details: IGROV-1, 48 h; procedure, shortened: as §1
[9] = Growth inhibition of human Hs 578T cells assessed as cell growth at 10 uM after 48 hrs by sulforhodamine B assay; details: read-out: Activity; procedure, shortened: as §4
K562 = assay: Growth inhibition of human K562 cells assessed as cell growth at 10 uM after 48 hrs by sulforhodamine B assay; details: K562, 48 h, read-out: Activity; procedure, shortened: as §4
OVCAR-3 = assay: Growth inhibition of human OVCAR3 cells assessed as cell growth at 10 uM after 48 hrs by sulforhodamine B assay; details: OVCAR-3, 48 h, read-out: Activity; procedure, shortened: as §3
[10] = Growth inhibition of human EKVX cells assessed as cell growth at 10 uM after 48 hrs by sulforhodamine B assay; details: read-out: Activity; procedure, shortened: as §4

SMILES | GI50 (DU-145) [nM] | growth at 10 µM (SK-OV-3) [%] | growth at 10 µM (MCF7) [%] | GI50 (HCT-15) [nM] | GI50 (A549 [1]) [nM] | GI50 (BT-549 [2]) [nM] | growth at 10 µM (A549 [3]) [%] | growth at 10 µM (BT-549 [4]) [%] | GI50 (M14) [nM] | GI50 (NCI-H322M [5]) [nM] | GI50 (HL-60(TB)) [nM] | growth at 10 µM (SN12C) [%] | growth at 10 µM [6] [%] | growth at 10 µM (NCI-H322M [7]) [%] | growth at 10 µM (CCRF-CEM) [%] | growth at 10 µM (HT-29) [%] | growth at 10 µM [9] [%] | growth at 10 µM (K562) [%] | growth at 10 µM (OVCAR-3) [%] | growth at 10 µM [10] [%] | further results
CC(C)=CCC/C(C)=C/CC/C(C)=C/CC[C@]1(C)CCc2c3c(c(C)c(C)c2O1)OCN(CCCCCCO)C3 | 2960 | 13.4 | -69.5 | 2690 | 3090 | 4180 | 38.9 | 119 | 3110 | 2710 | 3580 | 66.5 | 30.1 | 69.5 | 5.83 | 17.4 | 90.4 |  |  |  | GI50 (NCI-H460): 3150 nM; GI50 (OVCAR-4): 2490 nM; GI50 (UACC-62): 2670 nM; GI50 (MDA-MB-435): 2950 nM; GI50 [8]: 2620 nM; GI50 (IGROV-1): 2690 nM
CC(C)=CCC/C(C)=C/CC/C(C)=C/CC[C@]1(C)CCc2c3c(c(C)c(C)c2O1)OCN(CCCCCCCCCCO)C3 |  |  | 93.4 |  |  |  | 74.9 | 108 |  |  |  | 99.4 | 99.2 | 101 | 87.7 | 90 | 96.5 | 77.6 | 94.8 | 102 | 
COc1ccc(CCN2COc3c(C)c(C)c4c(c3C2)CC[C@@](C)(CC/C=C(\C)CC/C=C(\C)CCC=C(C)C)O4)cc1OC |  | 95.3 | 77.5 |  |  |  | 98.9 | 115 |  |  |  | 87.3 | 101 | 101 | 78 | 91.7 | 198 | 78.3 | 105 | 94.1 | 
CC(C)=CCC/C(C)=C/CC/C(C)=C/CC[C@]1(C)CCc2cc(O)c(C)c(C)c2O1 [GAMMA-TOCOTRIENOL] |  |  | 84.1 |  |  |  | 105 | 141 |  |  |  | 96 | 96.9 | 95.2 | 84 | 96.1 | 102 | 85 | 110 | 110 | 
CC(C)=CCC/C(C)=C/CC/C(C)=C/CC[C@]1(C)CCc2c3c(c(C)c(C)c2O1)OCN(CCCCCCCCO)C3 | 2980 | 52.9 | 4.37 | 3320 | 2500 | 3390 | 20.2 | 109 | 3020 | 2700 | 3440 | 65.8 | 66.6 | 65.3 | 10.4 | 31.1 | 81.7 |  | 31.7 |  | GI50 (NCI-H460): 3250 nM; GI50 (OVCAR-4): 2810 nM; GI50 (UACC-62): 2510 nM; GI50 (MDA-MB-435): 3200 nM; GI50 [8]: 2730 nM; GI50 (IGROV-1): 2880 nM

— ChEMBL document CHEMBL2380254, “Optimization of tocotrienols as antiproliferative and antimigratory leads” (Eur J Med Chem, 2013)
